For data set [1], the system named is C2C12. The data set is described as follows: Effect on glucose consumption in mouse C2C12 cells at 30 ug/ml after 24 hrs. It counts as functional, cell-based. Put shortly:
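C2C12 myoblasts are grown in high-glucose DMEM with 10% FBS at 37 °C, 5% CO2. At confluence they are switched to DMEM with 10% horse serum for 8 days to form myotubes. Myotubes are then given 10% FBS high-glucose DMEM with or without 30 μg/mL compound for 24 h. Glucose remaining in the medium is measured to calculate glucose consumption.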

Data set [2] is described as follows: Drug level in aqueous solution treated with 20-hydroxyecdysone at 120 mg incubated for 2 days measured at 0.5 to 48 hrs by HPLC-DAD analysis in presence of NaOH. In kind it is physicochemical. Conditions: in vivo. Put shortly: (§1)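 20E (120 mg) is stirred at room temperature (22−25 °C) in 70% aqueous MeOH with 2% NaOH, and aliquots are taken over time. Analysis is by analytical HPLC on a C18 column with an aqueous acetonitrile gradient and 9.6% acetic acid, 1 mL/min. Compounds are quantified from peak AUC at each λmax against calibration dilutions and expressed relative to initial 20E. Three independent experiments; one-phase decay regression.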

For data set [3], the target named is RAC-alpha serine/threonine-protein kinase (Mus musculus) (UniProt P31750). Description: Induction of Akt phosphorylation in mouse C2C12 cells at 30 ug/ml pretreated with compound for 24 hrs followed by fresh medium with compound addition measured after 2 hrs by Western blot analysis. It counts as cell-based. Put shortly:
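Differentiated C2C12 myotubes (8 days in horse serum medium) are exposed to 30 μg/mL compound in 10% FBS high-glucose DMEM for 24 h, without overnight serum starvation. Fresh medium with the same compound concentration is added for a further 2 h. Cells are lysed in SDS sample buffer, resolved on 10% SDS-PAGE, transferred to PVDF and probed for phospho- and total Akt.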
A general note: A western blot detects proteins with antibodies after separation by electrophoresis.

Data set [4] can be described thus: Half life of the compound by HPLC analysis in presence of NaOH. It counts as physicochemical. Summed up: as §1
Data set [5] can be described thus: Chemical stability of the compound in acidic media at pH 3 at room temperature. It counts as physicochemical. Conditions: buffer.
A short description of data set [6]: Drug level in aqueous solution treated with (2S,3R,10R,13R,14S,17S)-2,3,6,14-tetrahydroxy-10,13-dimethyl-17-((2R,3R)-2,3,6-trihydroxy-6-methylheptan-2-yl)-3,4,10,11,12,13,14,15,16,17-decahydro-1H-cyclopenta[a]phenanthren-7(2H)-one at pH 8. In kind it is physicochemical. The following applies: buffer.
Data set [7] can be described thus: Chemical stability of the compound in basic media at pH 8 at room temperature. In kind it is physicochemical. The following applies: buffer.
Data set [8] is described as follows: Chemical stability of the compound in neutral media at room temperature. It counts as physicochemical.
Data set [9] in a line: Drug level in aqueous solution treated with 20-hydroxyecdysone at 120 mg at pH 6 to 6.5 measured at 6 to 7 hrs hrs by HPLC-DAD analysis. It counts as physicochemical. Conditions: in vivo. Summed up: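 20E was reacted with NaOH at room temperature, and the mixture was set to pH 6−6.5 with acetic acid before evaporation under nitrogen. Products were quantified by C18 HPLC with an aqueous acetonitrile gradient, using AUC at λmax against calibration dilutions of isolated compounds. Amounts are expressed relative to initial 20E.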

Data set [10] in a line: Chemical stability of the compound at 80 degC. It counts as physicochemical.
A short description of data set [11]: Drug level in aqueous solution treated with (2S,3R,10R,13R,14S,17S)-2,3,6,14-tetrahydroxy-10,13-dimethyl-17-((2R,3R)-2,3,6-trihydroxy-6-methylheptan-2-yl)-3,4,10,11,12,13,14,15,16,17-decahydro-1H-cyclopenta[a]phenanthren-7(2H)-one at pH 3. It counts as physicochemical. The following applies: buffer.
The nature of data set [12]: Drug level in aqueous solution treated with (2S,3R,5R,10S,13R,17S)-2,3,7-trihydroxy-10,13-dimethyl-17-((2R,3R)-2,3,6-trihydroxy-6-methylheptan-2-yl)-2,3,4,5,12,13,16,17-octahydro-1H-cyclopenta[a]phenanthren-6(10H)-one at 80 degC after 4 days. In kind it is physicochemical. The following applies: buffer, 96 h.
The nature of data set [13]: Drug level in aqueous solution treated with (2S,3R,5R,9R,10R,13R,14S,17S)-2,3,14-trihydroxy-10,13-dimethyl-17-((2R,3R)-2,3,6-trihydroxy-6-methylheptan-2-yl)-2,3,4,5,9,11,12,13,14,15,16,17-dodecahydro-1H-cyclopenta[a]phenanthren-6(10H)-one at 120 mg incubated for 2 days measured at 0.5 to 48 hrs by HPLC-DAD analysis in presence of NaOH. It counts as physicochemical. The following applies: in vivo. Summed up: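 120 mg 20E stirred with 100 mg NaOH at room temperature (22−25 °C) and sampled over time. Samples were analysed by HPLC on a C18 column using an aqueous acetonitrile gradient with acetic acid at 1 mL/min. Peak AUC was read at each compound's λmax and calibrated against dilutions of isolated compounds. Amounts are relative to initial 20E; three independent experiments.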

The source made the active and inactive calls. No cut-off for these calls is given here.

RAC-alpha serine/threonine-protein kinase (Mus musculus), sequence (P31750 whole entry): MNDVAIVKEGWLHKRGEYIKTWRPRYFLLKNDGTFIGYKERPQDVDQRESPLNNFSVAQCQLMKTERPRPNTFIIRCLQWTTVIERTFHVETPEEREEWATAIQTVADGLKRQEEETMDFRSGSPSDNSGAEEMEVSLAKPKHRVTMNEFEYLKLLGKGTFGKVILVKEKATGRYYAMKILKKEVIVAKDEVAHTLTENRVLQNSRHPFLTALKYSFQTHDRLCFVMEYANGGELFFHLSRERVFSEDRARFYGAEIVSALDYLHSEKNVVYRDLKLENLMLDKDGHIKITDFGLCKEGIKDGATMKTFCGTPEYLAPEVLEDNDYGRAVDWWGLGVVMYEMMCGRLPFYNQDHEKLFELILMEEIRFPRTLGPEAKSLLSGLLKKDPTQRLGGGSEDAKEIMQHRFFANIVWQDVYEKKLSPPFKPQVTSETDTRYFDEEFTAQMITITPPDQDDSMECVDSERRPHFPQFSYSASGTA

Take `CC(C)(O)CC[C@@H](O)[C@](C)(O)[C@H]1CC[C@@]2(O)C3=C(CC[C@]12C)[C@@]1(C)C[C@H](O)[C@H](O)CC1=C(O)C3=O`: the result in data set [1] was inactive. Also, the Drug metabolism result in data set [2] was “metabolite_detected”.
As a reminder, the half-life is the time in which the quantity being followed falls by half. `CC(C)(O)CC[C@@H](O)[C@](C)(O)[C@H]1CC[C@@]2(O)C3=CC(=O)[C@@H]4C[C@@H](O)[C@@H](O)C[C@]4(C)[C@H]3CC[C@]12C` [20-HYDROXYECDYSONE]: the result in [1] and in [3] was inactive. Moreover, the half-life in [4] is 1.39 h.
For the molecule `CC(C)(O)CC[C@@H](O)[C@](C)(O)[C@H]1CC=C2C3=C(O)C(=O)[C@@H]4C[C@@H](O)[C@@H](O)C[C@]4(C)C3=CC[C@@]21C`, the outcome in [1] and in [3] was inactive. Moreover, the Stability entry in data set [5], in data set [7] and in [8] was “Stable” each time. Besides, the Drug metabolism entry in [2] and in data set [6] was “metabolite_detected” in each case.
With `CC(C)(O)CC[C@@H](O)[C@](C)(O)[C@H]1CC=C2C3=C(CC[C@@]21C)[C@@]1(C)C[C@H](O)[C@H](O)CC1=C(O)C3=O`, the Drug metabolism entry in data set [9], in data set [11] and in data set [12] was “metabolite_detected” throughout. For the same molecule, the result in data set [1] was inactive. In addition, the Stability entry in data set [10], in data set [5], in data set [7] and in data set [8] was “Stable” in each case. Moreover, the outcome in data set [3] was Active.
Turning to `CC(C)(O)CC[C@@H](O)[C@](C)(O)[C@H]1CC[C@@]2(O)C3=CC(=O)[C@@H]4C[C@@H](O)[C@@H](O)C[C@]4(C)C3=CC[C@]12C`, the result in data set [1] was inactive.
For the molecule `CC(C)(O)CC[C@@H](O)[C@](C)(O)[C@H]1CC[C@@]2(O)C3=CC(=O)[C@H]4C[C@@H](O)[C@@H](O)C[C@]4(C)[C@@]3(O)CC[C@]12C`, the outcome in data set [1] was inactive. In addition, the result in data set [3] was Active. Besides, the Drug metabolism entry in data set [13] was “metabolite_detected”.
In the case of `CC(C)(O)CC[C@@H](O)[C@](C)(O)[C@H]1CC[C@@]2(O)C3=CC(=O)[C@@H]4C[C@@H](O)[C@@H](O)C[C@]4(C)[C@@]3(O)CC[C@]12C`, in data set [1], the outcome was inactive. Moreover, the Drug metabolism entry in [13] is on record as “metabolite_detected”.

The values are drawn from ChEMBL document CHEMBL3632548, “Oxidized Metabolites of 20-Hydroxyecdysone and Their Activity on Skeletal Muscle Cells: Preparation of a Pair of Desmotropes with Opposite Bioactivities” (J Nat Prod, 2015).
